Data as given in article PMC7237957 (European Heart Journal Cardiovascular Imaging, 2019).
Where two headings read alike, the source gives them in different places.

Tests used:
Format in all cases: binding
Factor XIIIa = molecular target: T1, Factor XIIIa (Homo sapiens, UniProt P00488); details: co-infusion of iodoacetamide 10 mg/mL, n = 10
T1 sequence (P00488 39-732 limits assumed): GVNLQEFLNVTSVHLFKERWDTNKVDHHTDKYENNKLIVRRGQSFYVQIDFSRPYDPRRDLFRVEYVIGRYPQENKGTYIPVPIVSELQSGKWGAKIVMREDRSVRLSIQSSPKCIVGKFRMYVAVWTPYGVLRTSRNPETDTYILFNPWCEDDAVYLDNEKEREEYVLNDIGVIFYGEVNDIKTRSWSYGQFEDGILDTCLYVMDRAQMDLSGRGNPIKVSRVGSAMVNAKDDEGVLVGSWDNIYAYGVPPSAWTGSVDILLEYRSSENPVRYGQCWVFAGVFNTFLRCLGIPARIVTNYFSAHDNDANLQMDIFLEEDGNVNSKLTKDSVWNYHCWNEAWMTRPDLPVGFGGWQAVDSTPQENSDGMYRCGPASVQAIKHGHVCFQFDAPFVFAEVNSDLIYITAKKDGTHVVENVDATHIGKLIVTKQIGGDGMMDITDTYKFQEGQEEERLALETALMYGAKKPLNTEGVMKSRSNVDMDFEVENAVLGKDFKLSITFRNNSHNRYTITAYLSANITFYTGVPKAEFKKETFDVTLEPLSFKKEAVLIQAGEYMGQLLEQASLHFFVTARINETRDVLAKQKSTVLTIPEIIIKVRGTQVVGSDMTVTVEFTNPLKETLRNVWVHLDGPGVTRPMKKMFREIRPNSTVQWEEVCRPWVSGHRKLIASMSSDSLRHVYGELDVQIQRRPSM
In short: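 Native blood from healthy male volunteers was pumped at 10 mL/min for 5 min through three 37°C chambers over porcine aortic strips (intima removed), at 212 s−1 (low shear) or 1690 s−1 (high shear), then flushed with saline. Tracer was infused at 4.6 ± 0.5 MBq/mL, or 5.5 ± 0.9 MBq/mL with 10 mg/mL iodoacetamide. Strips were scanned by NanoPET/CT; equal thrombus VOIs (kBq/mL) were divided by infused MBq.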

human thrombus = molecular target: T2, human thrombus (Homo sapiens, UniProt P00488); test: Autoradiography of ex vivo human thrombus sections with blocking; details: human explanted thrombus sections; 5 μM co-incubated
T2 sequence (P00488 39-732 limits assumed): T1 sequence (P00488 39-732 limits assumed)
In short: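 Paraffin-embedded cross-sections of ex vivo human thrombi (n = 3) were de-paraffinised, rehydrated and incubated 2 h at 37°C with 18F-tracer alone or co-incubated with unlabelled tracer, scrambled peptide or iodoacetamide (each 5 μM), in quadruplicate. Slides were washed twice in phosphate buffer, air-dried and exposed to a phosphor screen. Equal ROIs gave greyscale pixel intensity; %SB = tracer-only minus inhibitor-section activity.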

rodent carotid thrombus = molecular target: T3, rodent carotid thrombus (Rattus norvegicus, UniProt O08619); details: rodent explanted thrombus sections; 5 μM co-incubated
T3 sequence (O08619 39-732 limits assumed): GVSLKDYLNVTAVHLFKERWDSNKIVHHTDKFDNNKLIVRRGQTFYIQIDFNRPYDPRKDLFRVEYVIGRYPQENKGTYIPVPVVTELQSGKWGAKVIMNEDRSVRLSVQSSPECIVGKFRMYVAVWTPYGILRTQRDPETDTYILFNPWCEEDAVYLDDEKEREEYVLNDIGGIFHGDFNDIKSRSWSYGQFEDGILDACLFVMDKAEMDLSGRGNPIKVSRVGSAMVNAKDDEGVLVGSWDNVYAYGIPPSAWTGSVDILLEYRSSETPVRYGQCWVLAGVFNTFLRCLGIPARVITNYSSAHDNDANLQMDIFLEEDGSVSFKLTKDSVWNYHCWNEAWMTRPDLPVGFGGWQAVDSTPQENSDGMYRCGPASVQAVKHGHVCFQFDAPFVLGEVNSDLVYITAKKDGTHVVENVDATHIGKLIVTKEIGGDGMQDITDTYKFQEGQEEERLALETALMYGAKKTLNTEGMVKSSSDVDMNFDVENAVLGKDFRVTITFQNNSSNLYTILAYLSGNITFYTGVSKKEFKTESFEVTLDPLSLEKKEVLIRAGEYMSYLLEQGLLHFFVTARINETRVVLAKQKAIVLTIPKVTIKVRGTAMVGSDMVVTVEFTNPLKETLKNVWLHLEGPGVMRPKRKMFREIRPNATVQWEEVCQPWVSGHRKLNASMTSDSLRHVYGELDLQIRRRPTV
In short: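 Thrombosed left common carotid (ferric chloride model) was harvested from one rat after sacrifice. Sections were de-paraffinised, rehydrated and incubated 2 h at 37°C with 18F-tracer alone or with 5 μM unlabelled tracer, scrambled peptide or iodoacetamide. They were then washed, dried and exposed to a phosphor screen. Greyscale intensity was read in equal ROIs; %SB = tracer-only minus inhibitor sections.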

`NC(=O)CI` [iodoacetamide, Iodoacetamide] was tested, and the “Reduction of 18F-ENC2015 thrombus binding” value (Factor XIIIa; high shear thrombi) was 87%, the “Reduction of 18F-ENC2015 thrombus binding” value (Factor XIIIa; low shear thrombi) was 88% and the “Effect on 18F-ENC2015 uptake (autoradiography)” value (human thrombus) was “no effect”. For the same molecule, the “Effect on 18F-ENC2015 uptake (autoradiography)” value (rodent carotid thrombus) was “no effect”.
